Test results: ChEMBL document CHEMBL1208666, “Novel 6,8-dibromo-4(3H)quinazolinone derivatives of anti-bacterial and anti-fungal activities” (2010)
In brackets after ≈: the same amount, converted by molar mass. Activity calls are given as the source filed them. The calls are words filed in the database; no cut-off is given here.

What was measured:
Salmonella typhimurium [1] = assay: Antibacterial activity against Salmonella Typhimurium at 100 ug/ml after 24 hrs by paper disc diffusion technique; assay type: functional, Salmonella enterica subsp. enterica serovar Typhimurium; conditions: Salmonella enterica, read-out: IZ
Summary of the method: (§1)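 Paper disc diffusion on Mueller Hinton agar, autoclaved at 120 °C for 30 min. Medium at 40–50 °C was seeded at 1 ml/100 ml with a 10^5 cfu/ml suspension matched to 0.9 McFarland. It was poured 3–4 mm deep, and discs with compound in DMSO were laid on it. Plates were pre-incubated 1 h at room temperature, then 37 °C for 24 h. The inhibition zone was measured.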

Salmonella typhimurium [2] = assay: Antibacterial activity against Salmonella Typhimurium after 24 hrs by agar streak dilution method; assay type: functional, Salmonella enterica subsp. enterica serovar Typhimurium; conditions: Salmonella enterica
Summary of the method: (§2)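 Agar streak dilution on Mueller Hinton agar. Compound stock in DMSO was added in graded amounts to molten sterile agar at 40–50 °C. This was poured 3–4 mm deep and left to solidify. Bacterial suspension of about 10^5 cfu/ml was applied to the serially diluted plates. Plates were incubated at 37 °C for 24 h to read the MIC. Strains were food-poisoning isolates from animal byproducts.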

Listeria monocytogenes [3] = assay: Antibacterial activity against Listeria monocytogenes at 100 ug/ml after 24 hrs by paper disc diffusion technique; assay type: functional; conditions: read-out: IZ; summary of the method: as §1
Listeria monocytogenes [4] = assay: Antibacterial activity against Listeria monocytogenes after 24 hrs by agar streak dilution method; assay type: functional; summary of the method: as §2
Staphylococcus aureus [5] = assay: Antibacterial activity against Staphylococcus aureus at 100 ug/ml after 24 hrs by paper disc diffusion technique; assay type: functional; conditions: read-out: IZ; summary of the method: as §1
Staphylococcus aureus [6] = assay: Antibacterial activity against Staphylococcus aureus after 24 hrs by agar streak dilution method; assay type: functional; summary of the method: as §2
Pseudomonas aeruginosa [7] = assay: Antibacterial activity against Pseudomonas aeruginosa at 100 ug/ml after 24 hrs by paper disc diffusion technique; assay type: functional; conditions: read-out: IZ; summary of the method: as §1
Pseudomonas aeruginosa [8] = assay: Antibacterial activity against Pseudomonas aeruginosa after 24 hrs by agar streak dilution method; assay type: functional; summary of the method: as §2
Bacillus cereus [9] = assay: Antibacterial activity against Bacillus cereus at 100 ug/ml after 24 hrs by paper disc diffusion technique; assay type: functional; conditions: read-out: IZ; summary of the method: as §1
Bacillus cereus [10] = assay: Antibacterial activity against Bacillus cereus after 24 hrs by agar streak dilution method; assay type: functional; summary of the method: as §2
Candida albicans [11] = assay: Antifungal activity against Candida albicans at 100 ug/ml after 48 hrs by paper disc diffusion technique; assay type: functional; conditions: for zone of inhibition at 100 µg/mL: read-out: IZ
Summary of the method: (§3)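 Paper disc diffusion on Sabouraud dextrose agar, autoclaved at 120 °C for 30 min. Medium at 40–50 °C was seeded at 1 ml/100 ml with a 10^5 cfu/ml fungal suspension matched to 0.9 McFarland. It was poured 3–4 mm deep, and compound discs in DMSO were applied. Plates were pre-incubated 1 h at room temperature, then 28 °C for 48 h. The inhibition zone was recorded.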

Candida albicans [12] = assay: Antifungal activity against Candida albicans after 48 hrs by agar streak dilution method; assay type: functional
Summary of the method: (§4)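 Fungal MIC by agar streak dilution on Sabouraud dextrose agar. Compound stock in DMSO was added in graded amounts to molten sterile medium at 40–50 °C. This was poured 3–4 mm deep and left to solidify. Fungal suspension of about 10^5 cfu/ml was applied to the serially diluted plates. Plates were incubated at 37 °C for 48 h.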

Aspergillus flavus [13] = assay: Antifungal activity against Aspergillus flavus at 100 ug/ml after 48 hrs by paper disc diffusion technique; assay type: functional; conditions: for zone of inhibition at 100 µg/mL: read-out: IZ; summary of the method: as §3
Aspergillus flavus [14] = assay: Antifungal activity against Aspergillus flavus after 48 hrs by agar streak dilution method; assay type: functional; summary of the method: as §4
Escherichia coli [15] = assay: Antibacterial activity against Escherichia coli O157 at 100 ug/ml after 24 hrs by paper disc diffusion technique; assay type: functional; conditions: O157, 24 h, read-out: IZ
Escherichia coli [16] = assay: Antibacterial activity against Escherichia coli O157 after 24 hrs by agar streak dilution method; assay type: functional; conditions: O157, 24 h

| Compound | zone of inhibition at 100 µg/mL (Salmonella typhimurium [1]) [mm] | MIC (Salmonella typhimurium [2]) [µg/mL] | zone of inhibition at 100 µg/mL (Listeria monocytogenes [3]) [mm] | MIC (Listeria monocytogenes [4]) [µg/mL] | zone of inhibition at 100 µg/mL (Staphylococcus aureus [5]) [mm] | MIC (Staphylococcus aureus [6]) [µg/mL] | zone of inhibition at 100 µg/mL (Pseudomonas aeruginosa [7]) [mm] | MIC (Pseudomonas aeruginosa [8]) [µg/mL] | zone of inhibition at 100 µg/mL (Bacillus cereus [9]) [mm] | MIC (Bacillus cereus [10]) [µg/mL] | zone of inhibition at 100 µg/mL (Candida albicans [11]) [mm] | MIC (Candida albicans [12]) [µg/mL] | inhibition zone (IZ) (Aspergillus flavus [13]) | zone of inhibition at 100 µg/mL (Aspergillus flavus [13]) [mm] | MIC (Aspergillus flavus [14]) [µg/mL] | zone of inhibition at 100 µg/mL (Escherichia coli [15]) [mm] | MIC (Escherichia coli [16]) [µg/mL] | inhibition zone (IZ) (Candida albicans [11]) |
| --- | --- | --- | --- | --- | --- | --- | --- | --- | --- | --- | --- | --- | --- | --- | --- | --- | --- | --- |
| Cc1cc(C)n(C(=O)c2ccc(-n3c(-c4ccccc4)nc4c(Br)cc(Br)cc4c3=O)cc2)n1 | 14 | 20 (≈ 34.6 µM) | 15 | 12.5 (≈ 21.6 µM) | 10 | 50 (≈ 86.5 µM) | 12 | 30 (≈ 51.9 µM) | 13 | 25 (≈ 43.2 µM) | 9 | 50 (≈ 86.5 µM) | inactive |  |  |  |  |  |
| OC(Cn1cncn1)(Cn1cncn1)c1ccc(F)cc1F [FLUCONAZOLE] |  |  |  |  |  |  |  |  |  |  | 18 | 1.56 (≈ 5.09 µM) |  | 22 | 0.78 (≈ 2.55 µM) |  |  |  |
| O=C(NN1C(=O)c2ccccc2C1=O)c1ccc(-n2c(-c3ccccc3)nc3c(Br)cc(Br)cc3c2=O)cc1 | 11 | > 50 | 10 | > 50 | 10 | > 50 | 11 | > 50 | 16 | 5.5 (≈ 8.54 µM) | 9 | 50 (≈ 77.6 µM) |  | 25 | 0.39 (≈ 0.605 µM) | 11 | 50 (≈ 77.6 µM) |  |
| O=C(N/N=C/c1ccco1)c1ccc(-n2c(-c3ccccc3)nc3c(Br)cc(Br)cc3c2=O)cc1 | 16 | 5 (≈ 8.44 µM) | 11 | > 50 | 13 | 20 (≈ 33.8 µM) | 8 | > 50 | 12 | 50 (≈ 84.4 µM) | 12 | 25 (≈ 42.2 µM) | inactive |  |  | 9 | > 50 |  |
| O=C(N/N=C/c1ccc(Cl)c(Cl)c1)c1ccc(-n2c(-c3ccccc3)nc3c(Br)cc(Br)cc3c2=O)cc1 | 11 | 50 (≈ 74.5 µM) | 13 | 25 (≈ 37.2 µM) | 14 | 25 (≈ 37.2 µM) | 14 | 25 (≈ 37.2 µM) | 17 | 1.56 (≈ 2.32 µM) | 11 | 25 (≈ 37.2 µM) |  | 12 | 19 (≈ 28.3 µM) | 14 | 25 (≈ 37.2 µM) |  |
| COc1ccc(C2SCC(=O)N2NC(=O)c2ccc(-n3c(-c4ccccc4)nc4c(Br)cc(Br)cc4c3=O)cc2)cc1 (stereo unspecified) | 12 | 40 (≈ 56.6 µM) | 11 | > 50 | 10 | 45 (≈ 63.7 µM) | 11 | 50 (≈ 70.8 µM) | 18 | 1.9 (≈ 2.69 µM) | 10 | 25 (≈ 35.4 µM) |  | 20 | 1.56 (≈ 2.21 µM) | 11 | 45 (≈ 63.7 µM) |  |
| O=C(NN1C(=O)C=CC1=O)c1ccc(-n2c(-c3ccccc3)nc3c(Br)cc(Br)cc3c2=O)cc1 | 17 | 2.9 (≈ 4.88 µM) | 11 | > 50 | 9 | > 50 | 11 | > 50 | 9 | 50 (≈ 84.1 µM) | 10 | 25 (≈ 42.1 µM) |  | 17 | 4.5 (≈ 7.57 µM) | 9 | > 50 |  |
| Cc1nnc(-c2ccc(-n3c(-c4ccccc4)nc4c(Br)cc(Br)cc4c3=O)cc2)o1 | 12 | 50 (≈ 92.9 µM) | 15 | 12.5 (≈ 23.2 µM) | 15 | 12.5 (≈ 23.2 µM) | 12 | 50 (≈ 92.9 µM) | 17 | 1.56 (≈ 2.9 µM) | 11 | 25 (≈ 46.5 µM) |  | 18 | 9.5 (≈ 17.7 µM) | 14 | 25 (≈ 46.5 µM) |  |
| CC1=NN(C(=O)c2ccc(-n3c(-c4ccccc4)nc4c(Br)cc(Br)cc4c3=O)cc2)C(=O)C1 | 14 | 30 (≈ 51.7 µM) | 16 | 6 (≈ 10.3 µM) | 11 | 40 (≈ 68.9 µM) | 12 | 50 (≈ 86.2 µM) | 11 | > 50 | 9 | 50 (≈ 86.2 µM) |  | 20 | 2.5 (≈ 4.31 µM) |  |  |  |
| O=C(N/N=C/c1ccc(Cl)cc1)c1ccc(-n2c(-c3ccccc3)nc3c(Br)cc(Br)cc3c2=O)cc1 | 10 | > 50 | 14 | 30 (≈ 47.1 µM) | 12 | 25 (≈ 39.3 µM) | 12 | 20 (≈ 31.4 µM) | 16 | 5.5 (≈ 8.64 µM) |  |  |  | 16 | 12.5 (≈ 19.6 µM) | 12 | 20 (≈ 31.4 µM) | inactive |
| O=C(N/N=C/c1ccccc1O)c1ccc(-n2c(-c3ccccc3)nc3c(Br)cc(Br)cc3c2=O)cc1 | 13 | 30 (≈ 48.5 µM) | 11 | 50 (≈ 80.9 µM) | 15 | 12.5 (≈ 20.2 µM) | 11 | > 50 | 13 | 25.5 (≈ 41.2 µM) |  |  |  | 15 | 10.5 (≈ 17 µM) | 10 | 50 (≈ 80.9 µM) | inactive |
